In the EternaBench riboswitch data:

System: MS2 coat protein
Assay: apparent Kd, MS2 coat protein; higher = weaker binding; RNA-MaP array; FMN 200 µM where present
How it was run: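 The apparent Kd is reported as the median of filtered per-cluster binding-curve fits. To get these curves, designs transcribed by stalled E. coli RNA polymerase on Illumina sequencing-chip clusters were titrated with SNAP-549-labelled MS2 coat protein from 0.7 or 1.5 nM, doubling to 3 µM. Titrations were run without and then with constant ligand in 100 mM Tris-HCl pH 7.5, 80 mM KCl, 4 mM MgCl2, BSA, DTT, yeast tRNA and Tween-20, and green signal was normalised to red-channel RNA signal and control-cluster median Fmax.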

[1] = designed as: OFF switch for flavin mononucleotide, no ligand
[2] = ligand present: flavin mononucleotide, designed as: OFF switch for flavin mononucleotide
[3] = designed as: ON switch for flavin mononucleotide, no ligand
[4] = ligand present: flavin mononucleotide, designed as: ON switch for flavin mononucleotide

| Sequence | apparent Kd [1] [nM] | apparent Kd [2] [nM] | apparent Kd [3] [nM] | apparent Kd [4] [nM] |
| --- | --- | --- | --- | --- |
| AGACGGAGCAGAGGAUAUACAUGAGGAUCACCCAUGUAAGAUCUCCAGGAAACUGGAGAUCAAAUGUAGAAGGCUGCUCCGUCA | 17.8 | 55.8 | – | – |
| AGAGAGAGCACAGGAUAUCCGCACACAUGCAGCGGAGAAGGGUGACCUUUUUGCACAUGAGGAUCACCCAUGUCCAGCACCACG | – | – | 25.7 | 13.3 |
| AGAGCCUCGUGAGGAUAUACAUGAGGAUCACCCAUGUAAUAAAGUGAACGGAGGAAACUCCGAAUGUAGAAGGCACGAGGCUCA | 44.5 | 391 | – | – |
| AGAUACAACCAGAAGGACAUGAGGAUCACCCAUGUAGGAUAUGGGUUACACGUUCCUGGGAAUUGUAACGACGCUACGAAGAGU | – | – | 126 | 12.8 |
| AGAUCACAUGAGGAUCACCCAUGUCAGGAUAUGAUACUAUGUACUUCGGUACAUAGUAUCAGAAGGGACUUAAA | 101 | 283 | – | – |
| AGAUCACAUGAGGAUCACCCAUGUGAGGAUAUGAUACUAUGUACUUCGGUACAUAGUAUCAGAAGGCAUGUGGA | 56.7 | 109 | – | – |
| AGAUCCUGAGUCAGGAUAUAGAGGCGGUAGCCUGGCUAGAAGGGACAUGAGGAUCACCCAUGUGGGUUCGAGCC | 17.7 | 31.3 | – | – |
| AGAUGUGAACAUGAGGAUCACCCAUGUGACUAGGUUUAUUUCAGAAGGCAUUUAUAGAGAUUAUAUGAGGAUAUGAAGUUUUAA | – | – | 12.4 | 6.45 |
| AGCAGACGAGGAUAUAGAUUUGUUAACAUGAGGAUCACCCAUGUGAUCGAUUAAUCAUAUUUAGAAGGUGUCUGCU | 37.7 | 154 | – | – |
| AGCCCGGGAGGAUAUCCAAUAUAUGACAUGAGGAUCACCCAUGUUUCCACUCGUACCUCCGGAGAAGGCCCGGCGA | 19.7 | 19.4 | – | – |
| AGCCUACAUGAGGAUCACCCAUGUCAGGAUAUCUCGCGGCGUGUCAAGUUCACACUGCAGAGAAGGGACUCGGG | 58.1 | 66.9 | – | – |
| AGCGAGGUAGGAUAUACAUGAGGAUCACCCAUGUGCUUGCAUGGCGUGGAACGUCGAGGUAGAAGGGCCGCGCC | 24.2 | 35.7 | – | – |
| AGCUACGUUUCGUAGCAGCUAGGUGAGGAUAUCCACUCAACAUGAGGAUCACCCAUGUAAACAUGGGAGAAGGCGCCUAGAAAG | – | – | 63.4 | 9.63 |
| AGCUAGUCAGGAUAUACGCGAACGAACGAAGCAGUGAAGGGACAUGAGGAUCACCCAUGUAGAAGGGACUAGCA | 27.1 | 53.7 | – | – |
| AGCUCGGGUUAGGAUAUUCGCAGCAAGAUGACCGAAGAAGGGACCACAUGAGGAUCACCCAUGUUUGUUUAGAA | 25.9 | 24.5 | – | – |
| AGCUGACGAGGAUAUACAUGAGGAUCACCCAUGUUGGUCAAGCGACGAUAGUCGCAAUGUAGAAGGUGUCAGCU | 138 | 565 | – | – |
| AGCUGGUAGAGAGGAUAUCAUGUGCUGACAUGAGGAUCACCCAUGUAGGGACGUCGGUCCAAUUAUGAGAAGGCUCUACCAGCA | – | – | 80.5 | 48.2 |
| AGCUGGUGACAGCAAGAAACUUCACAUGAGGAUCACCCAUGUAGAAGGCUGUACGGUUACCGUACAGAGGAUAUACAUGAAAAG | 9.49 | 26.8 | – | – |
| AGCUGGUGACAGCAAGAAAUUUCACAUGAGGAUCACCCAUGUAGAAGGCUGUACGGUUACCGUACAGAGGAUAUACAUAGAAAG | 22.4 | 30.5 | – | – |

| Sequence | apparent Kd [1] [nM] | apparent Kd [2] [nM] | apparent Kd [3] [nM] | apparent Kd [4] [nM] |
| --- | --- | --- | --- | --- |
| AGCUGGUGACAGCAUCCAUCAAAACAUGAGGAUCACCCAUGUAGAAGGCUGUACGGUUACCGUACAGAGGAUAUACAUAGAUGG | 10.4 | 14.9 | – | – |
| AGCUGUGGCAGAGGAUAUACUCCUAAAAUCCAUUGCAAAUAGCGAUGGACAUGAGGAUCACCCAUGUAGAAGGCUGUCUCAGCA | 57.2 | 649 | – | – |
| AGCUGUGGCCGAGGAUAUCUAAAACUCAAAACCGAAAUAUAAUCGGACAUGAGGAUCACCCAUGUAGAGAAGGCGGUCUCAGCA | 78.8 | 157 | – | – |
| AGGAAGGGUGCUCCGGCGGGCCGAGCAGAAGGGUGAUUGGACAUGAGGAUCACCCAUGUAUAAACACAGGAUAUGCAAACGGGU | – | – | 305 | 13.1 |
| AGGAAGUUAGGAUAUGCUGCUCGUCACUUGCGUGAUGAGUAGCAGAAGGAACAUGAGGAUCACCCAUGUAAAGA | 30.8 | 27.2 | – | – |
| AGGCAGGACCAGAAGGACAUGAGGAUCACCCAUGUAGGAUAUGGGCGUGGUUUAUGGGUACCUGGGAGAAUGACUGGGUUGUCA | – | – | 363 | 29.4 |
| AGGCGAGUAGGAUAUGCGUUUUUACGGGAAAGCUGGAUGAUACAUGAGGAUCACCCAUGUAGAAGGGCUCUGAA | 20.6 | 16 | – | – |
| AGGCGGGCAGGAUAUGCGUACUGACGGGAAAACUGAAUGGUACAUGAGGAUCACCCAUGUAGAAGGGCUUUGAA | 50.1 | 38.3 | – | – |
| AGGGAGUUAGGAUAUGCUGCUCGUCACUUGCGUGAUGAGUAGCAGAAGGGACAUGAGGAUCACCCAUGUAAAGA | 42.1 | 24.7 | – | – |
| AGGGUUGUGCUAGGAUAUCCAGGUUUGCAACAAGGAGAAGGAGCACAUGAGGAUCACCCAUGUUCUCAAAGGCCAUGGCAAUAU | 12.4 | 56.3 | – | – |
| AGGUAACAUGAGGAUCACCCAUGUCAGGAUAUCAGGAAGAUUAGAAUAGAGUAGAGGAUGAGAAGGGACUAUAU | 32 | 30.3 | – | – |
| AGGUCACAUGAGGAUCACCCAUGUCAGGAUAUCGUCACUGGAGCUGCGGCUCCAGUGACGAGAAGGGAUAAUUA | 45.5 | 70.5 | – | – |
| AGGUGUCCUGAGAAAUUUCUCCACAUGAGGAUCACCCAUGUAGAGGAUAUCGACGCUGUGCGGUUCGAGAAGGCUACACUAAUU | 6.54 | 22.7 | – | – |
| AGUAACAGAGGAUAUACUAUUUUAUGUAUUUAUUAUUUUAAACAUGAGGAUCACCCAUGUAGAAGGCUGAAUGA | 24.7 | 22.8 | – | – |
| AGUAAGAUGCAGAAGGUGUCAGCGAGAGCUGCGACAUGAGGAUCACCCAUGUACAAGUGAGUGUACAAGGAUAUGCAUCUUACA | – | – | 192 | 24 |
| AGUAGAUCAGGAUAUACAUAAAUGAUAAUUAUGUACUUUUUACAUGAGGAUCACCCAUGUAGAAGGGAUCUACA | 14.8 | 22 | – | – |
| AGUAUGCAGCAGGAUAUCGAUCCGCAGUAUGAUCGAGAAGGGCUGACAUGAGGAUCACCCAUGUGCGUCCUAGG | 40.1 | 167 | – | – |
| AGUAUGCGGCAGGAUAUCCAUCCGCGGUGUGGUGGAGAAGGGCUGACAUGAGGAUCACCCAUGUGCGUCCUGUA | 23.6 | 37.9 | – | – |
| AGUCAUACAGGAUAUACAUGAGGAUCACCCAUGUAUAUCCAAAAAAAAUGAUCCUCAUGUAGAAGGGUAUGACA | 15.9 | 10.5 | – | – |

| Sequence | apparent Kd [1] [nM] | apparent Kd [2] [nM] | apparent Kd [3] [nM] | apparent Kd [4] [nM] |
| --- | --- | --- | --- | --- |
| AGUCAUGUCCGAGGAUAUGAUGCCGGUUUCUGCAAGCCAACGCGCCCGGCCUCAGAAGGCGGACAUGAGGAUCACCCAUGUAUC | 64.9 | 12.2 | – | – |
| AGUCGGAGCAGAGGAUAUACAUGAGGAUCACCCAUGUAAUAUGAUCUAGCCAGGAAACUGGCAAUGUAGAAGGCUGCUCCGACA | 92.3 | 797 | – | – |
| AGUCGGGAAUACUCGAAUGGUUAGCAGGAUAUCGACAUGAGGAUCACCCAUGUUGGGUUGAAUGUCGAGAAGGGCUCGGAAUGA | 198 | 193 | – | – |
| AGUCUGCUAGGAUAUACAUGAGGAUCACCCAUGUCUAUCAAAAGACUAUUAACCUGGUGUAGAAGGAGCUUGUA | 11.1 | 12.5 | – | – |
| AGUGAGGGAGGAUAUACGUUGGUAUCACUGCAUUCGUCGUCACAUGAGGAUCACCCAUGUAGAAGGCCCGAGAG | 28.8 | 79.1 | – | – |
| AGUGUCAUCGAGAAGGCCUCAACAUGAGGAUCACCCAUGUUGUAAAAUGGGAGGAUAUCGAUGAUACAGCUACGUUUCGUAGCA | – | – | 11.3 | 4.88 |
| AGUGUCAUUUAGAAGGCCUCAUGACAUGAGGAUCACCCAUGUUAUCAUGGGAGGAUAUGGAUGAUAUAGCUACGUUUCGUAGCA | – | – | 233 | 78.2 |
| AGUGUGUGGCAGGAUAUGCGAUUUGUCGGUGUUGCAGAAGGGUCUACAUGAGGAUCACCCAUGUGUGCGGUUGA | 184 | 309 | – | – |
| AGUUAAUAUCGAGGAUAUCUCAUGGAGACAUGAGGAUCACCCAUGUGAAUGGGAGAAGGCGAUAUUAACAGCAUGUUACAUGCA | – | – | 284 | 21.2 |
| AGUUACAGGAUAGGAUAUGGCGUGACAUGGCUGCCAGAAGGAUCCUCGGGAACAUGAGGAUCACCCAUGUGACCGUGUCGAGUC | – | – | 126 | 170 |
| AGUUACAUACUCAACAUGAGGAUCACCCAUGUACUCUCUUGUAAGGAUAUACAUUCGUAUUGAUAGUAGAAGGUACUAAUUAUG | – | – | 50.9 | 51.5 |
| AGUUAUUCAGGAUAUGGUGUGUUAUACAUGAGGAUCACCCAUGUGGGUCCUGGUUAGGCCUCAGAAGGGAAUGUUA | 703 | 534 | – | – |
| AGUUUACAUGAGGAUCACCCAUGUGAGGAUAUGGUUUCGCUGGCCGUAGCCAGUGGAACCAGAAGGCGCAUGAU | 76 | 349 | – | – |
| AGUUUUGUACAUGAGGAUCACCCAUGUUAAUAUGUGGUAGUCAGAAGGCAUUGUUAGUGUUUAUAUGAGGAUAUGAUUAGUCAG | – | – | 50.3 | 26.4 |
| AUAAAGUCAGGAUAUGUAAAAAUAACGAAAGUUAUAAAUAAACAGAAGGGACAUGAGGAUCACCCAUGUAAAAU | 32.3 | 39.6 | – | – |
| AUAAAGUCAGGAUAUGUAAGAAUAACGAAAGUUAUAAAGAAACAGAAGGGACAUGAGGAUCACCCAUGUAAAAU | 29.6 | 30.5 | – | – |
| AUAAAUGAGGAGGAUAUCGAAUCGGAAACGAUUCGAGAAGGCCUAACAUGAGGAUCACCCAUGUUCCUUAAAUA | 28.8 | 42.2 | – | – |
| AUAACGUCAGGAUAUUUCCAGAGGGUCAUAGGACCCAUUGGAAAGAAGGGACAUGAGGAUCACCCAUGUCGGUG | 136 | 391 | – | – |
